T cruzi growth = T. cruzi proliferation inhibition; T. cruzi beta-gal in NIH3T3, GalScreen luminescence, 90 h; inhibition, % at 8.34 µM; 77,000 compounds, 5.9% hits; AID 624255;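 active = mean inhibition above about 93%, with at least 55% of replicates each passing it, limit read from the data, passing the limit was not always enough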
KDM4C inh = inhibitors of human demethylase GASC-1 KDM4C | GST-KDM4C 2-372, H3K9me3 peptide, LANCE TR-FRET | inhibition, % at 12.5 µM | Q9H3R0 | 96,000 compounds, 0.15% hits;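 active = mean replicate inhibition above about 25%, with at least 55% of replicates also reaching it, limit read from the data, passing the limit was not always enough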
Target sequence (Q9H3R0 2-372 limits assumed): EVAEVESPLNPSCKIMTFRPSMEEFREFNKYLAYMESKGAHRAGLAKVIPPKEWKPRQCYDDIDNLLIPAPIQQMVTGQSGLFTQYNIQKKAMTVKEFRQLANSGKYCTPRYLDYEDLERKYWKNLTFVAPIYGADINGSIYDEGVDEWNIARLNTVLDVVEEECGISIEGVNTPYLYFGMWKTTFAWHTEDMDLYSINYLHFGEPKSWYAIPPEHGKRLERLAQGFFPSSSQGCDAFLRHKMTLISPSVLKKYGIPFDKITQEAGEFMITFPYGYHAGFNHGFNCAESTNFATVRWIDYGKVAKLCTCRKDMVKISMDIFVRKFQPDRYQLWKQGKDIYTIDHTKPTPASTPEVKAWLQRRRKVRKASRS
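Material: N-terminal GST-fused human GASC-1 (KDM4C) fragment, residues 2-372. Input: 10 nM enzyme. Incubation: enzyme reaction 30 min, then detection 60 min, both room temperature. Doses: one test concentration per compound. Read-out basis: inhibition from TR-FRET ratio decrease. Detection: LANCE TR-FRET, excitation 340 nm, emissions 618 and 671 nm.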
IDH1 mut inh = IDH1 R132H (human) inhibition. O75874. IDH1 R132H reductase, diaphorase/resazurin fluorescence, 60 min. AID 624101. 70,000 compounds, 0.18% hits. inhibition, % at 10 µM; in the data active = inhibition above about 34%;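 also: 0% = DMSO and 100% = no enzyme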
Pf Dd2 inh = blocks growth of Plasmodium falciparum Dd2 parasites. P. falciparum Dd2 growth, SYBR Green, 72 h; stronger effect = lower value. activity change, % at 10 µM. 94,000 compounds, 2.3% hits; in the data active = activity change below about -80%
* = called active by the depositor; / = not tested or not shown. Only some compounds are listed: those with a hit (about 5.9% of all), similar ones and a draw of the others.

SMILES	T cruzi growth	KDM4C inh	IDH1 mut inh	Pf Dd2 inh
COc1ccc(C#Cc2ccc([C@@H]3[C@@H](CO)N4CCCCN(C(=O)Nc5ccccc5)C[C@H]34)cc2)cc1	69	-3	/	-78
COc1ccc(S(=O)(=O)N(C)C[C@@H]2OCCCC[C@H](C)Oc3ccc(NC(=O)Nc4cccc5ccccc45)cc3C(=O)N([C@@H](C)CO)C[C@H]2C)cc1	18	-2	1	-89*
CCCC(=O)N1CCC2(CC1)CN(Cc1ccccc1F)[C@@H](CO)c1c2c2ccc(OC)cc2n1C	/	-4	/	-83*
CCCC#Cc1ccc2c(c1)O[C@@H](CN(C)C(=O)NCCC)[C@@H](C)CN([C@H](C)CO)S2(=O)=O	40	0	-1	-40
C[C@@H]1CN([C@@H](C)CO)C(=O)c2cc(NC(=O)CCCCCC(=O)Nc3ccccc3N)ccc2O[C@@H](C)CCCCO[C@@H]1CN(C)C(=O)Nc1ccc(C(F)(F)F)cc1	72	0	/	-82*
C[C@@H]1CN([C@@H](C)CO)C(=O)c2cc(NC(=O)Nc3cccc4ccccc34)ccc2O[C@@H](C)CCCCO[C@@H]1CN(C)CC1CCCCC1	121	-1	1	-88*
C[C@H](CO)N1C[C@H](C)[C@H](CN(C)Cc2cccc(C(F)(F)F)c2)OCc2ccccc2-c2c(n(C)c3ccccc23)C1=O	/	/	/	-83*
C[C@@H]1CN([C@H](C)CO)C(=O)c2cccc(NC(=O)NC3CCCCC3)c2O[C@@H]1CN(C)Cc1ccc(Oc2ccccc2)cc1	48	0	1	-49
C[C@@H]1CCCCO[C@@H](CN(C)C(=O)Nc2ccccc2)[C@@H](C)CN([C@H](C)CO)C(=O)c2cc(NC(=O)NC3CCCCC3)ccc2O1	23	0	1	9
CO[C@@H]1CN(C)C(=O)c2cc(NC(=O)c3cccc(F)c3)ccc2OC[C@H](C)N(C(C)=O)C[C@H]1C	44	65*	98*	/
COc1ccc(C(=O)n2nc(-c3ccc(Cl)cc3)nc2NCc2ccco2)cc1OC	/	/	0	/
COCCNS(=O)(=O)c1ccc(Cl)c(Cl)c1OC	/	/	-1	/
CCn1ncc(CN(C)C(=O)c2cc(-c3cccnc3)nc3ccc(Cl)cc23)c1C	/	/	1	/
N#Cc1c(NC(=O)CSc2ncccn2)sc2c1CCCC2	/	/	0	/
C[C@H](CO)N1C[C@H](C)[C@H](CN(C)S(=O)(=O)c2ccc(Cl)cc2)Oc2ccc(NC(=O)CCCCCC(=O)Nc3ccccc3N)cc2CC1=O	58	0	/	-91*
CC(C)c1ccccc1OCC(=O)Nc1sc2c(c1C(N)=O)CCCC2	/	/	0	/
C[C@@H]1CN([C@@H](C)CO)C(=O)c2cc(-c3cccnc3)cnc2O[C@@H]1CN(C)Cc1ccccc1	-21	1	-2	25
C[C@@H]1CCCCO[C@@H](CN(C)Cc2ccc(C(=O)Nc3ccccc3N)cc2)[C@@H](C)CN([C@H](C)CO)C(=O)c2cc(NC(=O)c3ccccc3)ccc2O1	/	-1	0	-84*
O=C(c1ccc(F)cc1)N1CC(=O)N2[C@H](CO)[C@H](c3ccc(-c4cccnc4)cc3)[C@H]2C1	/	-1	/	-87*
COc1ccc2c3c(n(C)c2c1)[C@H](CO)NCC31CN(Cc2ccc(-c3ccccn3)cc2)C1	/	-1	/	-88*
C[C@H]1CCCCO[C@H](CN(C)C(=O)Nc2ccc(C(F)(F)F)cc2)[C@@H](C)CN([C@@H](C)CO)C(=O)c2cc(NS(=O)(=O)c3ccc(F)cc3)ccc2O1	94	1	0	-82*
CCCc1cn([C@H]2C[C@@H]3O[C@H](CO)CC[C@@H]3O[C@@H]2CCc2ccc(-c3ccc(OC)cc3)cc2)nn1	/	/	/	-83*
COc1ccc(CN(C)C[C@@H]2OCCCC[C@@H](C)Oc3ccc(NC(=O)Nc4cccc5ccccc45)cc3C(=O)N([C@H](C)CO)C[C@H]2C)cc1	87	/	0	-71
COc1ccc2c3c(n(C)c2c1)[C@@H](CO)N(C(=O)C1CCCC1)CC31CN(C(=O)Nc2cccc(F)c2)C1	/	-2	/	-88*
C[C@H]1CN([C@@H](C)CO)C(=O)c2cccc(NC(=O)CCCCCC(=O)Nc3ccccc3N)c2O[C@@H]1CN(C)S(=O)(=O)c1ccccc1	/	-1	/	-35
CC(C)NC(=O)N(C)C[C@@H]1Oc2c(NC(=O)Nc3ccc(C(F)(F)F)cc3)cccc2C(=O)N([C@@H](C)CO)C[C@H]1C	19	10	/	-13
COc1ccc(CN(C)C[C@@H]2OCCCC[C@H](C)Oc3ccc(NC(=O)C4CCCCC4)cc3C(=O)N([C@@H](C)CO)C[C@H]2C)cc1	80	-1	1	-69

From PubChem
